Experiment [1] concerns the target Serine/threonine-protein kinase A-Raf (Homo sapiens) (UniProt P10398). Briefly: Inhibition of ARAF in human SKCO1 cells at 1 uM after 4 hrs using biotin labeled DLKSNNIFLHEGLTVK probe by mass-spectrometric analysis relative to control. The experiment is classed as cell-based.
In experiment [2] the target is Mitogen-activated protein kinase 3 (Homo sapiens) (UniProt P27361). Briefly: Inhibition of Erk1 in human SKCO1 cells at 1 uM after 4 hrs using biotin labeled DLKPSNLLINTTCDLK probe by mass-spectrometric analysis relative to control. In kind it is cell-based.
Mitogen-activated protein kinase 3 (Homo sapiens), sequence (P27361 whole entry): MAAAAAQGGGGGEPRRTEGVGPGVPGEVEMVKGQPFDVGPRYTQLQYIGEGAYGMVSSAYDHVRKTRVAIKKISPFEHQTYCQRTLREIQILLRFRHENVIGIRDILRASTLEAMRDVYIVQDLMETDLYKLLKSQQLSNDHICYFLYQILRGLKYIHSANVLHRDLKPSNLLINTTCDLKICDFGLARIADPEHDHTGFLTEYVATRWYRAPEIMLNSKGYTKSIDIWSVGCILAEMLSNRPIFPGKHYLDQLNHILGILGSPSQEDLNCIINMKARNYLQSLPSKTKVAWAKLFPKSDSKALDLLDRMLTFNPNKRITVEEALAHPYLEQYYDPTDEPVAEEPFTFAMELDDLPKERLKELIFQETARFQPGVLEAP
The target of experiment [3] is Mitogen-activated protein kinase 1 (Homo sapiens) (UniProt P28482). Briefly: Inhibition of Erk2 in human SKCO1 cells at 1 uM after 4 hrs using biotin labeled DLKPSNLLLNTTCDLK probe by mass-spectrometric analysis relative to control. In kind it is cell-based.
Mitogen-activated protein kinase 1 (Homo sapiens), sequence (P28482 whole entry): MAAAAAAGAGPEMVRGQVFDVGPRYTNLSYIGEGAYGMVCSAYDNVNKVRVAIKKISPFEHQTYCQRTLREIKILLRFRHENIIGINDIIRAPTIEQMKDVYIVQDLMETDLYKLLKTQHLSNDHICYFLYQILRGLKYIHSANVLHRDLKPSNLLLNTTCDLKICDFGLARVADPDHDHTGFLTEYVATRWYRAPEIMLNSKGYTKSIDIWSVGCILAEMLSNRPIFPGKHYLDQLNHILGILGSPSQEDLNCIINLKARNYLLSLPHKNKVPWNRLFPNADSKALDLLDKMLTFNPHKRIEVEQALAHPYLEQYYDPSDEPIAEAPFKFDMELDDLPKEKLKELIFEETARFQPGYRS
For experiment [4], the target named is Serine/threonine-protein kinase/endoribonuclease IRE2 (Homo sapiens) (UniProt Q76MJ5). Briefly: Inhibition of IRE2 in human SKCO1 cells at 1 uM after 4 hrs using biotin labeled DLKPGNILITGPDSQGLGR probe by mass-spectrometric analysis relative to control. In kind it is cell-based.
Serine/threonine-protein kinase/endoribonuclease IRE2 (Homo sapiens), sequence (Q76MJ5 35-926 limits assumed): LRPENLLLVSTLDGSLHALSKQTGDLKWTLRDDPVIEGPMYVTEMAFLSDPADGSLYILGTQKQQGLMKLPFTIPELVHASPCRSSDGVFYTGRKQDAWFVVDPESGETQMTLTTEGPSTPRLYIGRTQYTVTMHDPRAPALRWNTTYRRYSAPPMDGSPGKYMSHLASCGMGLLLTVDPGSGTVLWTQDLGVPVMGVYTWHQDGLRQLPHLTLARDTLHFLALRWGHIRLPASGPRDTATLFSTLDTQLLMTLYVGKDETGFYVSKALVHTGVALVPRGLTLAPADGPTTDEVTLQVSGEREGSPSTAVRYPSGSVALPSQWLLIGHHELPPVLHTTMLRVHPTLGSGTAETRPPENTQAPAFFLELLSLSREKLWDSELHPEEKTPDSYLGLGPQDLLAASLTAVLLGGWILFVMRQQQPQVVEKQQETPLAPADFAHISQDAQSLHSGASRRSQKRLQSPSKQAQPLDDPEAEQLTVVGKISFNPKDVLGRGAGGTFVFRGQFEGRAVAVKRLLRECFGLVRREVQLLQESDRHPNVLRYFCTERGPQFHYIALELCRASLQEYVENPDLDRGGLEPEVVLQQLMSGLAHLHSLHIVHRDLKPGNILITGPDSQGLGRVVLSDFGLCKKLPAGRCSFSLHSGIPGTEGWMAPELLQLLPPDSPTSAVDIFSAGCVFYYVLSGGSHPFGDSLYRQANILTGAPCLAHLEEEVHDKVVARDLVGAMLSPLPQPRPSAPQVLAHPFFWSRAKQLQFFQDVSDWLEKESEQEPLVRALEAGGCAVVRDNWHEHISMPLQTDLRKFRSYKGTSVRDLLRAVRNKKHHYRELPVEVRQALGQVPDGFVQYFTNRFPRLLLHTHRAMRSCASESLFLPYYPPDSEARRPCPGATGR
Experiment [5] deals with Tyrosine-protein kinase JAK1 (Homo sapiens) (UniProt P23458). Briefly: Inhibition of JAK1 domain1 in human SKCO1 cells at 1 uM after 4 hrs using biotin labeled QLASALSYLEDKDLVHGNVCTKNLLLAR probe by mass-spectrometric analysis relative to control. In kind it is cell-based.
The target of experiment [6] is Mitogen-activated protein kinase 10 (Homo sapiens) (UniProt P53779). Briefly: Inhibition of JNK3 in human SKCO1 cells at 1 uM after 4 hrs using biotin labeled DLKPSNIVVK probe by mass-spectrometric analysis relative to control. The experiment is classed as cell-based.
Experiment [7] deals with Mitogen-activated protein kinase kinase kinase kinase 5 (Homo sapiens) (UniProt Q9Y4K4). Briefly: Inhibition of KHS1 in human SKCO1 cells at 1 uM after 4 hrs using biotin labeled NVHTGELAAVKIIK probe by mass-spectrometric analysis relative to control. In kind it is cell-based.
Mitogen-activated protein kinase kinase kinase kinase 5 (Homo sapiens), sequence (Q9Y4K4 whole entry, looked up): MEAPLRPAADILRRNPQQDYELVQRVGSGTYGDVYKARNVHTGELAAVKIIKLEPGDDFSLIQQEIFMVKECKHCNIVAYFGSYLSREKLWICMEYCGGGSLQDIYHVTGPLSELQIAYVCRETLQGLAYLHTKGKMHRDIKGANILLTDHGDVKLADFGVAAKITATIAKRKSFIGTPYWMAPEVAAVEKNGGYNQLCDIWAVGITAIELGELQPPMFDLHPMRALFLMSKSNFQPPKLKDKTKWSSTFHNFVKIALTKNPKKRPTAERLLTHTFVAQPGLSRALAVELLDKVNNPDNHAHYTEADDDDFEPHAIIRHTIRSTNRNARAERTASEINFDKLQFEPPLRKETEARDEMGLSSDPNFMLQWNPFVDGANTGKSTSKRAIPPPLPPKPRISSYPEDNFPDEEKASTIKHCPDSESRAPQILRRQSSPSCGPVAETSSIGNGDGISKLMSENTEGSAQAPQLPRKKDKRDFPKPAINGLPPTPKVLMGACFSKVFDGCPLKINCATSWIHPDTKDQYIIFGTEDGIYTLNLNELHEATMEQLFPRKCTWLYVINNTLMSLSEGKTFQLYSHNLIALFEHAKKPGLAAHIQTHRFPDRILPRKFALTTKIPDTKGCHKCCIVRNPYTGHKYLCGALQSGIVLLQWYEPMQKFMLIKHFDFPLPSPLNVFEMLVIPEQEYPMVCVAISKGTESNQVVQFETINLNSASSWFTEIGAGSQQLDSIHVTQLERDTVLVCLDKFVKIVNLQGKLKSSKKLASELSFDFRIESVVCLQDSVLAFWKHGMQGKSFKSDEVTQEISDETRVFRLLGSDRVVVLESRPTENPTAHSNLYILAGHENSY
Experiment [8] deals with Tyrosine-protein kinase Lck (Homo sapiens) (UniProt P06239). Briefly: Inhibition of LCK in human SKCO1 cells at 1 uM after 4 hrs using biotin labeled EGAKFPIKWTAPEAINYGTFTIK probe by mass-spectrometric analysis relative to control. The experiment is classed as cell-based.
For experiment [9], the target named is Mitogen-activated protein kinase 14 (Homo sapiens) (UniProt Q16539). Briefly: Inhibition of p38a in human SKCO1 cells at 1 uM after 4 hrs using biotin labeled DLKPSNLAVNEDCELK probe by mass-spectrometric analysis relative to control. The experiment is classed as cell-based. A digest of the protocol:
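Live SK-CO-1 cells exposed to compound at 1 μM or DMSO for 4 h (KiNativ). Lysates then labeled with lysine-reactive ATP/ADP-biotin probe, and probe-labeled kinase peptides quantified by mass spectrometry. Percent inhibition of probe-dependent recovery calculated relative to DMSO-treated cells.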

Experiment [10] has as its target Wee1-like protein kinase (Homo sapiens) (UniProt P30291). Briefly: Inhibition of Wee1 in human SKCO1 cells at 1 uM after 4 hrs using biotin labeled YIHSMSLVHMDIKPSNIFISR probe by mass-spectrometric analysis relative to control. The experiment is classed as cell-based. A digest of the protocol:
(§1)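 Live SK-CO-1 cells treated 4 h at 1 μM (DMSO control); cells lysed and lysates labeled with lysine-reactive ATP/ADP-biotin probe (KiNativ); probe-labeled kinase peptides quantified by mass spectrometry; inhibition expressed as percent reduction in probe-dependent recovery versus DMSO-treated cells.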

Experiment [11] has as its system U-937. Briefly: Antiproliferative activity against human U937 cells at […] to […] nM after 72 hrs by CellTiter-Glo assay. The experiment is classed as functional, cell-based. (In general: ATP-based viability assays read luminescence as a measure of living cells.)
The target of experiment [12] is T1, Mitogen-activated protein kinase kinase kinase 7 (Homo sapiens) (UniProt O43318).
T1 sequence (whole entry): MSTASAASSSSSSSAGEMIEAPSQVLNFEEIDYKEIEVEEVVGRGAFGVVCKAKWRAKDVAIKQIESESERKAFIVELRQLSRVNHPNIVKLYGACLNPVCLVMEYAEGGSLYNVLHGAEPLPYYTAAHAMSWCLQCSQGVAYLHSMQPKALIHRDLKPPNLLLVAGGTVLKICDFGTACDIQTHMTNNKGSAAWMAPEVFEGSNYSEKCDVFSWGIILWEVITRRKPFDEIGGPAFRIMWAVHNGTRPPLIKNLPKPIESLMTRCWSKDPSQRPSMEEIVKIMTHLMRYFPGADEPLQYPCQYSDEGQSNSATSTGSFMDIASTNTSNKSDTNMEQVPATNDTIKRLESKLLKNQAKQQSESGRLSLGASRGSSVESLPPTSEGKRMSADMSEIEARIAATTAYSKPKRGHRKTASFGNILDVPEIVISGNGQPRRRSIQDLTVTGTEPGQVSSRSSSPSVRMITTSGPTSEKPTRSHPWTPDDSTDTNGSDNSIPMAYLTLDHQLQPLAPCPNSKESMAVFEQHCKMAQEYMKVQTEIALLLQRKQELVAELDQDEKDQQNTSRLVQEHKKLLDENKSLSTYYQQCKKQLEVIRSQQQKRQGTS
The settings on record: NCI-H358, 1 uM.

Experiment [13] addresses Cyclin-dependent kinase 6 (Homo sapiens) (UniProt Q00534). Briefly: Inhibition of CDK6 in human SKCO1 cells at 1 uM after 4 hrs using biotin labeled DLKPQNILVTSSGQIK probe by mass-spectrometric analysis relative to control. In kind it is cell-based.
The target of experiment [14] is Receptor tyrosine-protein kinase erbB-2 (Homo sapiens) (UniProt P04626). Briefly: Inhibition of HER2/ErbB2 in human SKCO1 cells at 1 uM after 4 hrs using biotin labeled GIWIPDGENVKIPVAIKVLR probe by mass-spectrometric analysis relative to control. The experiment is classed as cell-based.
The target in experiment [15] is Dual specificity mitogen-activated protein kinase kinase 1 (Homo sapiens) (UniProt Q02750). Briefly: Inhibition of MAP2K1 in human SKCO1 cells at 1 uM after 4 hrs using biotin labeled DVKPSNILVNSR probe by mass-spectrometric analysis relative to control. In kind it is cell-based. A digest of the protocol:
as §1

The target of experiment [16] is Serine/threonine-protein kinase greatwall (Homo sapiens) (UniProt Q96GX5). Briefly: Inhibition of MASTL in human SKCO1 cells at 1 uM after 4 hrs using biotin labeled LYAVKVVK probe by mass-spectrometric analysis relative to control. The experiment is classed as cell-based.
Serine/threonine-protein kinase greatwall (Homo sapiens), sequence (Q96GX5 whole entry): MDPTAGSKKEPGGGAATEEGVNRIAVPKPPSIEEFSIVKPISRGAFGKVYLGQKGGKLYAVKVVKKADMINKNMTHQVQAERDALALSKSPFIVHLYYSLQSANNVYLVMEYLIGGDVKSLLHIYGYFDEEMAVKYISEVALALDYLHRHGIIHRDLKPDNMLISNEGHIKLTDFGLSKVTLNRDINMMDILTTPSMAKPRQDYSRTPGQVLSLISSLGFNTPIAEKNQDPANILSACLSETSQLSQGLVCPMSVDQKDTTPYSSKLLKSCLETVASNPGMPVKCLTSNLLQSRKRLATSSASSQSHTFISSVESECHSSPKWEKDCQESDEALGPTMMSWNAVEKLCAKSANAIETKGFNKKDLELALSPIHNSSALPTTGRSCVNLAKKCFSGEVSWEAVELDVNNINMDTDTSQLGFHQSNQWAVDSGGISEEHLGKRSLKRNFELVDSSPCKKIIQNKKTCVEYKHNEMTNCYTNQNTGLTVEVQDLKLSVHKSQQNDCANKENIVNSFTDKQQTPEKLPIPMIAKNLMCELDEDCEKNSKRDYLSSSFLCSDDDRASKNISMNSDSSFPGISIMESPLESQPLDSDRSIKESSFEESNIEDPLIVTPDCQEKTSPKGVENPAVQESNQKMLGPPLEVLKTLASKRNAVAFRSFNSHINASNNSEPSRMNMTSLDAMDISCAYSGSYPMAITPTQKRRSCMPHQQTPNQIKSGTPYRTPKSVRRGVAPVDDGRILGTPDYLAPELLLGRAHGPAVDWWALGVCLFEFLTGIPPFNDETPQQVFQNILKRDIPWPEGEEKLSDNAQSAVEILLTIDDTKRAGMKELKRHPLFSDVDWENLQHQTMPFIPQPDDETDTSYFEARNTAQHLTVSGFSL
Experiment [17] has as its target Serine/threonine-protein kinase Nek6 (Homo sapiens) (UniProt Q9HC98). Briefly: Inhibition of NEK6 in human SKCO1 cells at 1 uM after 4 hrs using biotin labeled TVALKK probe by mass-spectrometric analysis relative to control. In kind it is cell-based.
The target of experiment [18] is Serine/threonine-protein kinase Nek7 (Homo sapiens) (UniProt Q8TDX7). Briefly: Inhibition of NEK7 in human SKCO1 cells at 1 uM after 4 hrs using biotin labeled DIKPANVFITATGVVK probe by mass-spectrometric analysis relative to control. In kind it is cell-based.
The target in experiment [19] is Mitogen-activated protein kinase 14 (Homo sapiens) (UniProt Q16539). Briefly: Inhibition of p38a in human SKCO1 cells at 1 uM after 4 hrs using biotin labeled QELNKTIWEVPER probe by mass-spectrometric analysis relative to control. The experiment is classed as cell-based. A digest of the protocol: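 Live SK-CO-1 cells were treated at 1 μM for 4 h alongside DMSO controls, then lysed. Lysates were labelled with a lysine-reactive ATP or ADP-biotin probe, and probe-dependent peptide recovery was quantified by mass spectrometry. Inhibition (%) is relative to DMSO-treated cells.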
Mitogen-activated protein kinase 14 (Homo sapiens), sequence (Q16539 whole entry): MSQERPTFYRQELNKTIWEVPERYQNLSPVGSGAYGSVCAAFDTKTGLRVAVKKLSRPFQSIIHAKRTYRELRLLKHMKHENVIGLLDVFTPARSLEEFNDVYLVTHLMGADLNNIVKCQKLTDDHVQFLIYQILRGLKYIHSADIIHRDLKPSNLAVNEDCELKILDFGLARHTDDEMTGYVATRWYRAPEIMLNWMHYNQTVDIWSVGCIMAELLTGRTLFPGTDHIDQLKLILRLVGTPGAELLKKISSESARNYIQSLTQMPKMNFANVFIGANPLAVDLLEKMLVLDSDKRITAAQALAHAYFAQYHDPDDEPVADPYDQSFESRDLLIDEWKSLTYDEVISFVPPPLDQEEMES

Experiment [20] concerns BaF3. Briefly: Antiproliferative activity against mouse BA/F3 cells harboring KRAS G12D mutant after 72 hrs in presence of IL-3 by CellTiter-Glo assay. In kind it is functional, cell-based. The settings on record: BaF3, 72 h.

Active and inactive are the calls of the source. The calls are words filed in the database; no cut-off is given here.

These results are taken from ChEMBL document CHEMBL4118021, “Studies of TAK1-centered polypharmacology with novel covalent TAK1 inhibitors” (Bioorg Med Chem, 2017).

Serine/threonine-protein kinase A-Raf (Homo sapiens), sequence (P10398 whole entry): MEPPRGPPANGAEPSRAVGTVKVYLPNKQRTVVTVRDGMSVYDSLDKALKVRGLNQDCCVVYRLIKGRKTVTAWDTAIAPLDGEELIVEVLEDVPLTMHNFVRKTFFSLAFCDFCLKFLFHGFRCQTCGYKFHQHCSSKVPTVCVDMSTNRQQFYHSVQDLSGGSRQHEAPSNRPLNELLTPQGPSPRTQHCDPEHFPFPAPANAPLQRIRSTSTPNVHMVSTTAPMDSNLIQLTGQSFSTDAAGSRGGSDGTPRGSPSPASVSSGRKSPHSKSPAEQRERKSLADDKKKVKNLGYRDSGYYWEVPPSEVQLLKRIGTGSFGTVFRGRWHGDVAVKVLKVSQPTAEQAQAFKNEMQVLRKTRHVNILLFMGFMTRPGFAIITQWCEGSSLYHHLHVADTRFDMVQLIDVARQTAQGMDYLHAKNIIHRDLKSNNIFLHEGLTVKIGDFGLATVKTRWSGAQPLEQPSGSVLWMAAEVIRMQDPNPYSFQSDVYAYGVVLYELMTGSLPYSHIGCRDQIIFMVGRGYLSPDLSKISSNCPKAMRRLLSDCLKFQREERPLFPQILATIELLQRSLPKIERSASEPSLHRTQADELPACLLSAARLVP
Serine/threonine-protein kinase Nek6 (Homo sapiens), sequence (Q9HC98 whole entry): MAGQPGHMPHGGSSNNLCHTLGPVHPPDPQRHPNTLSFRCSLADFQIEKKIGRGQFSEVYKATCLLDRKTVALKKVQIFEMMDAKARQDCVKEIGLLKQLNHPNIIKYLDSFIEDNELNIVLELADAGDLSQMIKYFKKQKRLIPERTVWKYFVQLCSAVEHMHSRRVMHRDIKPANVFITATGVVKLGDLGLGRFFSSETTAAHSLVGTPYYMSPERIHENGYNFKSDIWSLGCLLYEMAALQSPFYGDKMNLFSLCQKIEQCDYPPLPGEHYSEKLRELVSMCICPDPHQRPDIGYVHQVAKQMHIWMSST
Cyclin-dependent kinase 6 (Homo sapiens), sequence (Q00534 whole entry): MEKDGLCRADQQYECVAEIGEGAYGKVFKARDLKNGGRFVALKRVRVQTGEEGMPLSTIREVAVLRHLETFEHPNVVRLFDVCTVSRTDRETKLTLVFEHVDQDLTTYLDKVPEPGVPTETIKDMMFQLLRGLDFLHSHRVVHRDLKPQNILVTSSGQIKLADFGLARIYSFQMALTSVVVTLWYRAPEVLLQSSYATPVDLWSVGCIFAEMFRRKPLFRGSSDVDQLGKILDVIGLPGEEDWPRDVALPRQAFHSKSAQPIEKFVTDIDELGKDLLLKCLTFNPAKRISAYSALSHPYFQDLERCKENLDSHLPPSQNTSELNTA

As usually defined, the inhibition is the relative decrease from the control value, in per cent. For `C=CC(=O)Nc1ccccc1Nc1nc(Nc2ccc(N3CCN(C)CC3)cc2)ncc1Cl`, the inhibition in [1] amounted to 57%; in [2] it was 5.2%; in [3], 42.6%; in [4], 6.9%; in experiment [5] it was 64.7%; in experiment [6] it was 70%. The inhibition in experiment [7] is 14.8%; in experiment [8], 0%; in [9], -7.7%; in experiment [10], 79%. Besides, the result in experiment [11] was Active. For the same molecule, the inhibition result in [12] was “Active”.
In general, IC50 refers to the concentration at which inhibition is half-maximal. In the case of `COc1cc(O)c2c(c1)/C=C/C[C@H](O)[C@H](O)C(=O)/C=C\C[C@H](C)OC2=O`, the inhibition in experiment [1] is 85.5%; in [13], 68.8%; in experiment [14] it was 14.5%; in experiment [4] it was 21.4%; in [5], 21.6%; in [15] it was 95%. Moreover, the inhibition was 51.7% in [16]; -9.7% in experiment [17]; 4.9% in experiment [18]; 10.2% in experiment [19]; 3% in experiment [10]. Further, in [20], the half-maximal inhibitory concentration (IC50) worked out at 12 nM. For the same molecule, in experiment [12], the inhibition entry was “Active”.
For `C=CC(=O)Nc1ccccc1Oc1nc(Nc2cnn(CCOC)c2)ncc1Cl`, the inhibition in experiment [13] was 54.5%; in experiment [2], 42.7%; in experiment [3], 55.7%; in [14], -2.2%; in experiment [6], 0.8%; in experiment [7], -4.6%. In addition, the inhibition is -2.7% in experiment [8]; 7.9% in experiment [15]; 41.3% in [16]; -9.9% in experiment [17]; -0.4% in [18]; -3.3% in experiment [9]. For the same molecule, in [19], the inhibition came out at 12.7%. Further, the IC50 in experiment [20] stood at 302 nM. Moreover, the result in experiment [11] was Active.
